# Source: ChEMBL document CHEMBL1275547, “KHM-1, a novel plasmid-mediated metallo-beta-lactamase from a Citrobacter freundii clinical isolate” (2008)
# The source made the active and inactive calls. The rule behind the calls is not given here.
# Assays:
# Escherichia coli [1] = test: Antibacterial activity against Escherichia coli JM109 harboring recombinant pKHM-1 by microdilution method; type: functional
# Escherichia coli [2] = test: Antibacterial activity against Escherichia coli K-12 W1895 transconjugant harboring pCF243 by microdilution method; type: functional
# Escherichia coli [3] = test: Antibacterial activity against Escherichia coli JM109 by microdilution method; type: functional
# Summary of the method: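 Microdilution β-lactam susceptibility in E. coli JM109, the host strain for recombinant plasmids such as the pHSG396-based blaKHM-1 clone.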
# Escherichia coli [4] = test: Antibacterial activity against Escherichia coli K-12 W1895 by microdilution method; type: functional
# Summary of the method: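 Microdilution β-lactam MICs in E. coli K-12 W1895, the conjugation recipient. Transconjugants carrying the natural blaKHM-1 plasmid were selected on Penassay agar with rifampin (200 μg/ml) and moxalactam (16 μg/ml).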
# Escherichia coli [5] = conditions: JM109
# Escherichia coli [6] = test: Ratio of Kcat to Km for Escherichia coli JM109 harboring recombinant pKHM-1 Beta-lactamase KHM-1 assessed as compound hydrolysis by UV-visible spectrophotometry
# Summary of the method: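 KHM-1 was purified from E. coli JM109(pKHM-1) on HiTrap Q and Superdex 200 columns, with fractions tracked by 100 μM nitrocefin hydrolysis. Protein was measured by BCA. Hydrolysis was followed spectrophotometrically in 50 mM phosphate pH 7.0 at 25°C under initial-rate conditions. Km and kcat came from Lineweaver-Burk plots as means of three independent experiments, and kcat/Km was calculated from them.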
# Escherichia coli [7] = test: Antibacterial activity against Escherichia coli JM109 harboring recombinant pKHM-1 by microdilution method in presence of Sulbactam; type: functional
# Summary of the method: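 Broth microdilution MIC of ampicillin-sulbactam, combined at a 2:1 ampicillin:sulbactam ratio. The host is E. coli JM109 carrying pKHM-1, a recombinant pHSG396 clone of an EcoRI fragment of pCF243 bearing blaKHM-1, selected on agar with moxalactam (1 μg/ml).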
# Citrobacter freundii [8] = test: Antibacterial activity against Citrobacter freundii KHM243 clinical isolate by microdilution method in presence of Sulbactam; type: functional
# Summary of the method: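 Broth microdilution susceptibility of C. freundii KHM243, a urinary isolate from a catheter-associated UTI patient (1997). Ampicillin was tested with sulbactam at a fixed ampicillin:sulbactam ratio of 2:1.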
# Escherichia coli [9] = test: Antibacterial activity against Escherichia coli K-12 W1895 by microdilution method in presence of Sulbactam; type: functional
# Summary of the method: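 β-Lactam susceptibility was measured by microdilution. Ampicillin was tested combined with sulbactam at a fixed 2:1 ampicillin:sulbactam ratio. The E. coli K-12 W1895 strain served as the recipient strain in the conjugation experiments.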
# Citrobacter freundii [10] = test: Antibacterial activity against Citrobacter freundii KHM243 clinical isolate by microdilution method; type: functional
# Escherichia coli [11] = test: Antibacterial activity against Escherichia coli JM109 by microdilution method in presence of Sulbactam; type: functional
# Summary of the method: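 Microdilution β-lactam susceptibility in E. coli JM109, the host for recombinant plasmids including the pHSG396 construct carrying blaKHM-1. Sulbactam was paired with ampicillin at a fixed 2:1 ampicillin-to-sulbactam ratio.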
# Escherichia coli [12] = test: Antibacterial activity against Escherichia coli K-12 W1895 transconjugant harboring pCF243 by microdilution method in presence of Sulbactam; type: functional
# Summary of the method: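 Broth microdilution MIC of ampicillin-sulbactam, combined at a 2:1 ampicillin:sulbactam ratio. The host is an E. coli K-12 W1895 transconjugant carrying the natural blaKHM-1 plasmid pCF243 from C. freundii KHM243, selected on Penassay broth agar with rifampin (200 μg/ml) and moxalactam.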
# Escherichia coli [13] = conditions: JM109; remark: listed apart in the source
Structure (SMILES),MIC (Escherichia coli [1]),MIC (Escherichia coli [2]),MIC (Escherichia coli [3]),MIC (Escherichia coli [4]),Km (Escherichia coli [5]),kcat (Escherichia coli [5]),kcat/Km (Escherichia coli [6]),MIC (Escherichia coli [7]),MIC (Citrobacter freundii [8]),MIC (Escherichia coli [9]),MIC (Citrobacter freundii [10]),MIC (Escherichia coli [11]),MIC (Escherichia coli [12]),Km (Escherichia coli [13]),kcat (Escherichia coli [13])
CO/N=C(\C(=O)N[C@@H]1C(=O)N2C(C(=O)[O-])=C(C[N+]3(C)CCCC3)CS[C@H]12)c1csc(N)n1,64 µg/mL,> 512 µg/mL,0.004 µg/mL,0.002 µg/mL,,,,,,,,,,,
CC1(C)S[C@@H]2[C@H](NC(=O)Cc3ccccc3)C(=O)N2[C@H]1C(=O)O,,,,,1340 µM,23 s⁻¹,1.7 ×10⁴ /M/s,,,,,,,,
CC1(C)S[C@@H]2[C@H](NC(=O)[C@H](N)c3ccccc3)C(=O)N2[C@H]1C(=O)O [AMPICILLIN],16 µg/mL,64 µg/mL,1 µg/mL,8 µg/mL,978 µM,19 s⁻¹,1.9 ×10⁴ /M/s,16 µg/mL,64 µg/mL,1 µg/mL,256 µg/mL,0.5 µg/mL,64 µg/mL,,
C[C@H]1[C@H](NC(=O)/C(=N\OC(C)(C)C(=O)O)c2csc(N)n2)C(=O)N1S(=O)(=O)O [AZTREONAM],0.063 µg/mL,0.063 µg/mL,,0.031 µg/mL,,,,,,,,,,inactive,inactive
NC(=O)OC[C@@H]1[C@H](NC(=O)/C(=N\OCC(=O)O)c2csc(N)n2)C(=O)N1S(=O)(=O)O [CARUMONAM],0.063 µg/mL,0.125 µg/mL,0.031 µg/mL,0.031 µg/mL,,,,,,,0.25 µg/mL,,,,
CCN1CCN(C(=O)N[C@@H](C(=O)N[C@]2(OC)C(=O)N3C(C(=O)O)=C(CSc4nnnn4C)CS[C@@H]32)[C@H](C)O)C(=O)C1=O [CEFBUPERAZONE],512 µg/mL,256 µg/mL,0.031 µg/mL,0.063 µg/mL,,,,,,,128 µg/mL,,,,
CO[C@@]1(NC(=O)CSCC#N)C(=O)N2C(C(=O)O)=C(CSc3nnnn3C)CS[C@@H]21 [CEFMETAZOLE],> 512 µg/mL,512 µg/mL,0.25 µg/mL,0.5 µg/mL,,,,,,,512 µg/mL,,,,
CO[C@@]1(NC(=O)CSC[C@@H](N)C(=O)O)C(=O)N2C(C(=O)O)=C(CSc3nnnn3C)CS[C@@H]21 [CEFMINOX],512 µg/mL,> 512 µg/mL,0.25 µg/mL,0.125 µg/mL,,,,,,,512 µg/mL,,,,
CO/N=C(\C(=O)N[C@@H]1C(=O)N2C(C(=O)O)=C(COC(C)=O)CS[C@H]12)c1csc(N)n1 [CEFOTAXIME],128 µg/mL,> 512 µg/mL,0.004 µg/mL,0.008 µg/mL,13 µM,2180 s⁻¹,,,,,64 µg/mL,,,,
CO[C@@]1(NC(=O)C2SC(=C(C(N)=O)C(=O)O)S2)C(=O)N2C(C(=O)O)=C(CSc3nnnn3C)CS[C@@H]21 (stereo partly specified) [CEFOTETAN],> 512 µg/mL,512 µg/mL,0.031 µg/mL,0.125 µg/mL,,,,,,,128 µg/mL,,,,
CO[C@@]1(NC(=O)Cc2cccs2)C(=O)N2C(C(=O)O)=C(COC(N)=O)CS[C@@H]21 [CEFOXITIN],> 512 µg/mL,> 512 µg/mL,8 µg/mL,8 µg/mL,81 µM,1180 s⁻¹,1.4 ×10⁷ /M/s,,,,512 µg/mL,,,,
CO/N=C(\C(=O)N[C@@H]1C(=O)N2C(C(=O)[O-])=C(C[n+]3ccn4ncccc43)CS[C@H]12)c1nsc(N)n1 [CEFOZOPRAN],64 µg/mL,256 µg/mL,0.008 µg/mL,0.016 µg/mL,,,,,,,16 µg/mL,,,,
CC(C)(O/N=C(\C(=O)N[C@@H]1C(=O)N2C(C(=O)[O-])=C(C[n+]3ccccc3)CS[C@H]12)c1csc(N)n1)C(=O)O [CEFTAZIDIME],> 512 µg/mL,> 512 µg/mL,0.063 µg/mL,0.125 µg/mL,8 µM,118 s⁻¹,1.5 ×10⁷ /M/s,,,,> 512 µg/mL,,,,
CO/N=C(\C(=O)N[C@@H]1C(=O)N2C(C(=O)O)=C(COC(N)=O)CS[C@H]12)c1ccco1 [CEFUROXIME],> 512 µg/mL,> 512 µg/mL,8 µg/mL,2 µg/mL,,,,,,,> 512 µg/mL,,,,
O=C(Cc1cccs1)N[C@@H]1C(=O)N2C(C(=O)[O-])=C(C[n+]3ccccc3)CS[C@H]12 [CEPHALORIDINE],64 µg/mL,128 µg/mL,1 µg/mL,2 µg/mL,4.4 µM,686 s⁻¹,1.6 ×10⁸ /M/s,,,,512 µg/mL,,,,
CO[C@@]1(NC(=O)CSC(F)F)C(=O)N2C(C(=O)O)=C(CSc3nnnn3CCO)CO[C@@H]21 [FLOMOXEF],128 µg/mL,256 µg/mL,0.031 µg/mL,0.031 µg/mL,,,,,,,64 µg/mL,,,,
C[C@@H](O)[C@H]1C(=O)N2C(C(=O)O)=C(SCCNC=N)C[C@H]12 [IMIPENEM ANHYDROUS],,4 µg/mL,,0.063 µg/mL,,,5.6 ×10⁴ /M/s,,,,2 µg/mL,,,,
C[C@@H](O)[C@H]1C(=O)N2C(C(=O)O)=C(S[C@@H]3CN[C@H](C(=O)N(C)C)C3)[C@H](C)[C@H]12 [MEROPENEM],4 µg/mL,4 µg/mL,0.004 µg/mL,0.004 µg/mL,12 µM,0.4 s⁻¹,3.3 ×10⁴ /M/s,,,,4 µg/mL,,,,
CO[C@@]1(NC(=O)C(C(=O)O)c2ccc(O)cc2)C(=O)N2C(C(=O)O)=C(CSc3nnnn3C)CO[C@@H]21 (stereo partly specified) [MOXALACTAM],> 512 µg/mL,> 512 µg/mL,0.031 µg/mL,0.063 µg/mL,71 µM,2790 s⁻¹,3.9 ×10⁷ /M/s,,,,256 µg/mL,,,,
CCN1CCN(C(=O)N[C@@H](C(=O)N[C@@H]2C(=O)N3[C@@H]2SC(C)(C)[C@@H]3C(=O)O)c2ccccc2)C(=O)C1=O [PIPERACILLIN],4 µg/mL,16 µg/mL,0.25 µg/mL,2 µg/mL,,,,,,,4 µg/mL,,,,
